Experiment: Toxicity liver stage against HepG2, at 10uM
Type: cell-based
Set-up: test concentration 10 uM, cell line HepG2-A16-CD81EGFP
Conditions: human, HepG2-A16-CD81EGFP cells; read-out: INHIBITION
In short: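 Uninfected HepG2-A16-CD81EGFP cells, 3 × 10^3 per well, 1536-well, plated on prespotted compound at 10 μM final, parasite-free screening media added to match infected plates; puromycin 10 μM positive, DMSO 0.5% negative; run in parallel with 48 h PbLuc assay at 37 °C, 5% CO2; viability by CellTiter-Glo luminescence, normalized to controls.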

Row | Structure (SMILES) | cytotoxicity at 10 µM [%]
1 | O=C(NCCSC1CCCC1)c1cc(C2CC2)on1 | 0.459
2 | CN1CCC(CNC(=O)c2cccc(C(F)(F)F)c2)c2ccccc21 (configuration not stated) | 17.4
3 | COC(=O)[C@H]1CN(C(=O)NC(C)C)CCN1C(=O)C1CCCCC1 | 1.35
4 | CCc1ccc(NC(=O)c2cnc(N3CCCC3)nc2C)cc1 | 0.709
5 | CCOC(=O)[C@@H]1[C@@H](c2ccccc2)CN2CCN(S(C)(=O)=O)C[C@H]12 | 0.227
6 | Cn1nc2c(c1NC(=O)c1ccc(Cl)s1)CCC2 | -1.51
7 | Cc1nccn1-c1ccc(C(=O)NCC(F)(F)F)nn1 | -2.35
8 | CCN1C[C@H]2CCN(Cc3ccncc3)C(=O)[C@@H]2C1 | 5.53
9 | CCN1C(=O)CCCC12CCCN(C(=O)c1ccsc1)C2 (configuration not stated) | -153
10 | O=S(=O)(C1CC1)N1CCOC2(CCCN(c3cccc(F)c3)C2)C1 (configuration not stated) | 8.46
11 | COCCO[C@H]1CCN(Cc2ccoc2)[C@H]1Cc1cccnc1 | -3.85
12 | O=C(NCC1CCCO1)c1nc2c(s1)CCCN2Cc1ccccc1 (configuration not stated) | 1.84
13 | CCCS(=O)(=O)N1CC[C@@H]2[C@@H]1CC(=O)N2Cc1csc(C)n1 | -134
14 | O=C1CCCN1Cc1ncn2c1CN(C(=O)NC1CCCC1)CCC2 | -147
15 | COCc1cnc2n1CCN(C(=O)C1=CCCC1)C2C (configuration not stated) | 2.75
16 | CNC(=O)C1Cn2ccnc2C2(CCN(c3ccc(C)nn3)CC2)O1 (configuration not stated) | -137
17 | O=C1CC(c2ccc(C(=O)O)cc2)c2ncn(-c3ccccc3Cl)c2N1 (configuration not stated) | 2.03
18 | CCOc1ccc(Oc2cc(N)ccn2)cc1 | 2.9
19 | NC(=O)c1nnn(-c2ccc(Br)cc2)n1 | 6.56
20 | O=C(Nc1cc(-c2ccncc2)no1)C1CC1 | -4.18
21 | COCCc1ncc(CNC2(c3ccc(Cl)cc3)CC2)cn1 | -17.3
22 | CC(C)NC(=O)C1CCc2nnc(CNC(=O)c3cccnc3)n21 (configuration not stated) | 6.94
23 | O=C(COc1ccc2c(c1)CCCC2=O)NCc1ccco1 | 3.39

Row | Structure (SMILES) | cytotoxicity at 10 µM [%]
24 | Cc1nc(C2CCN(S(=O)(=O)c3ccc4c(c3)CCC4)CC2)n[nH]1 | -1.24
25 | CN(CC(O)C1CC1)C(=O)Nc1cc(F)cc(Br)c1 (configuration not stated) | -3.85
26 | CC(SCCC(=O)NC(N)=O)c1ccc(F)cc1F (configuration not stated) | 0.936
27 | COc1nc(N2CCN(C(C)=O)CC2)ncc1Br | 0.27
28 | Cc1sc2ncnc(N3CCCC3Cn3cccn3)c2c1C (configuration not stated) | 2.62
29 | Cc1cc(CC(C)NC(=O)c2n[nH]c3c2CCC3)n[nH]1 (configuration not stated) | -144
30 | NC(=O)C(NC1CCN(CC2CCCCC2)CC1)c1ccc(F)cc1 (configuration not stated) | -5.14
31 | N#CC1(NC(=O)c2nccc3ccccc23)CCC1 | 6.13
32 | CCN1CC(COC(=O)c2ccc(N(C)C)cc2F)CC1=O (configuration not stated) | 2.38
33 | CCN(CC)C(=O)CNC(=O)c1c[nH]c2ccc(OC)cc12 | -0.527
34 | O=C(Cc1csc(-c2ccoc2)n1)NCCCN1CCCCC1 | 12.6
35 | CCN(CC)c1nc2sc(C(=O)NCC(=O)OC)cc2s1 | 1.05
36 | Cc1nn(C(C)(C)C)c(=O)n1CC(=O)NC(C)(C)C | 1.45
37 | NC(=O)CC1CCN(C(=O)c2cnc(-c3ccccc3F)s2)CC1 | -0.608
38 | Cc1cc(N2CCc3c(nc(C(C)C)n3C)C2)nc(N)n1 | -6.79
39 | COc1cccc(NC(=O)NC(C)c2ccc3c(c2)CC(=O)N3)c1 (configuration not stated) | -3.49
40 | CC(C)(C)S(=O)(=O)CCNC1CSCCc2ccccc21 (configuration not stated) | -2.35
41 | OCCNC1CSCCc2ccccc21 (configuration not stated) | -1.44
42 | CCC(C)(NCc1cccc(NC(C)=O)c1)c1nc(C)cs1 (configuration not stated) | -2.27
43 | CC(=O)N1CCN(C(=O)NCc2ccccc2Cn2cncn2)CC1 | 0.0453
44 | O=C(CSc1ccc2c(c1)OCCO2)NS(=O)(=O)c1ccccc1Br | -4.62
45 | NC(=O)CSc1ccccc1NC(=O)C1CCCC1 | -135
46 | Cc1nnc2n1CCN(C(=O)c1cn(-c3ccccc3)nn1)C2 | -146

Row | Structure (SMILES) | cytotoxicity at 10 µM [%]
47 | Cc1nc2cc(O)nn2c(C)c1CCC(=O)N(C)CCC(C)C | -146
48 | COC1CCN(C(=O)c2cc(-c3ccc(Cl)cc3)on2)CC1 | -0.885
49 | CN(C(=O)Cc1ccc2c(c1)OCCO2)C1CCCCC1 | 2.89
50 | Fc1ccc(OC2CCN(Cc3nnc(-c4ccco4)o3)CC2)cc1 | -2.56
51 | O=C(CCNS(=O)(=O)c1cccnc1)N1CCCCC1 | -6.13
52 | COc1ccc(CNC(=O)CNc2ccccc2OC)cc1 | -2.25
53 | Cn1ccnc1CCNC(=O)NCCC1CCCCO1 (configuration not stated) | -1.94
54 | Cc1cc(NCC(=O)N(C)Cc2cccs2)c(C(N)=O)cc1F | 0.83
55 | O=C(NC1CC1)NC(c1ccc(F)cc1)C1CC1 (configuration not stated) | -0.158
56 | Cn1ccc(C(=O)N2CCN(Cc3ccccc3F)CC2)cc1=O | -1.44
57 | CC(=O)Nc1ccc2nn(C(C)C)cc2c1 | -145
58 | CCN(C(=O)CN1CCCC1c1ccc(F)cc1)c1ccccc1C (configuration not stated) | 5.42
59 | CC(C)c1cccc(-n2cc(O)c(C(=O)O)n2)c1 | -4.49
60 | O=C(C(NCc1cccc(F)c1F)c1ccccc1)N1CCOCC1 (configuration not stated) | 8.61
61 | CCC(=O)NC1CCCN(C(=O)Nc2cccc(COC(C)C)c2)C1 (configuration not stated) | 7.96
62 | Cc1cc(CS(=O)(=O)CC(=O)N2c3ccccc3CC2C)no1 (configuration not stated) | -0.284
63 | Cc1cccnc1NC(=O)C1CCN(C(=O)C(C)C)CC1 | 6.7
64 | COc1ccc(Br)cc1CCC(=O)N1CCCC(O)C1 (configuration not stated) | 5.66
65 | CC(C)CS(=O)(=O)NC(=O)c1ccc2c(c1)ncn2C | -9.94
66 | O=S(=O)(Cc1cccc2cccnc12)NC(CO)c1ccco1 (configuration not stated) | 4.22
67 | Cc1cc2c(cc1C)C(NCc1nnc3n1CCCCC3)CCCO2 (configuration not stated) | 0.873
68 | N#Cc1cccnc1NCCNC(=O)N1CCCC(C(F)(F)F)C1 (configuration not stated) | -3.76
69 | CN(CCN1CCOCC1)C(=O)CCCc1ccccc1 | -8.28

Row | Structure (SMILES) | cytotoxicity at 10 µM [%]
70 | CC1CCc2n[nH]c(C(=O)NCCc3ccco3)c2C1 (configuration not stated) | -6.63
71 | CCc1ncc(CN2CCN(c3cc(NC4CC4)nc(N)n3)CC2)cn1 | -3.44
72 | CCn1c(C2CCCN(Cc3ccnc4ccccc34)C2)nn(C)c1=O (configuration not stated) | -5.92
73 | CCn1ncnc1CN1CCc2[nH]cnc2C1Cc1ccccc1 (configuration not stated) | -4.94
74 | CN1CCN(C[C@@H]2CN(Cc3c(Cl)cncc3Cl)C[C@@H]2CO)CC1 | -124
75 | CCc1cnc(C)nc1NCCN1CCOCC1 | -2.66
76 | Cc1ncsc1C(=O)NCc1cc2n(n1)CCN(C(=O)N(C)C)C2 | -5.62
77 | CCN(Cc1ccncc1)C(=O)c1cn(CC2CCCNC2)nn1 (configuration not stated) | 5.35
78 | CC(=O)N[C@@H]1CN(C(=O)c2cc(C)oc2C)C[C@H]1c1ccc(C)o1 | -10.6
79 | COc1nccnc1N1CCC2(CC1)C(=O)N(C)c1ccccc12 | -4.89
80 | O=C(C1CCC1)N1CCN(Cc2cccnc2)[C@H]2CS(=O)(=O)C[C@H]21 | 1.02
81 | CCc1noc(CN(CC)Cc2cc3ccc(F)cc3[nH]c2=O)n1 | 2.24
82 | O=C(Nc1ccc(F)cc1)C1CNCCN1C(=O)CCc1cccnc1 (configuration not stated) | 2.06
83 | COc1ccc(C(=O)O)cc1-c1cccc(C(C)N(C)C)c1 (configuration not stated) | -7.13
84 | O=C(NCc1ccccn1)c1cc2n(n1)CCNC2 | 1.19
85 | CN1CCN(Cc2nc3c(s2)CCCC3)[C@H]2CS(=O)(=O)C[C@H]21 | 2.81
86 | COc1ccccc1N1CCN(C(=O)Cn2nccc2C)CC1(C)C | 11.8
87 | O=C(CN1CC(c2ccccc2)CC1=O)N1CCN(c2nccs2)CC1 (configuration not stated) | -1.7
88 | CCc1ccc(-c2cn(CCSc3ncn[nH]3)nn2)nc1 | -0.89
89 | CCc1nc(CN(C)Cc2nc(-c3ccccc3Cl)oc2C)no1 | -8.83
90 | CC(=O)N1CCCC1C(=O)NCCOc1c(C)cccc1C (configuration not stated) | -24.1
91 | CCc1nc2n(n1)CC(NCc1cc(OC)c3c(c1)OCO3)CC2 (configuration not stated) | 4.23
92 | Cc1csc(CNC(=O)N(C)Cc2ccncc2)n1 | -10.8

Row | Structure (SMILES) | cytotoxicity at 10 µM [%]
93 | Cc1cccc(C)c1OCC(=O)NS(=O)(=O)c1c(C)noc1C | -2.28
94 | Cc1noc(CNC2CCCN(Cc3noc(C4CC4)n3)C2)n1 (configuration not stated) | -1.7
95 | O=C(c1cc2c(s1)CCC2)N1CCCC1c1noc(C2CC2)n1 (configuration not stated) | -8.18
96 | Cc1cc(C)c(CNC(=O)NCc2ccc3c(c2)OCCO3)c(=O)[nH]1 | -11.6
97 | N#CC1(C(=O)N2CCCN(Cc3cscn3)CC2)CCCCC1 | -2.54
98 | Cc1nc(C)n(CC2CCCCN2Cc2cn3ccccc3n2)n1 (configuration not stated) | -4.47
99 | COc1ccc(S(=O)(=O)N2CCc3ccc(Cl)cc32)cc1C(=O)O | -11.6
100 | COC(=O)C1CCN(c2cc(C)nc(-c3ccncc3)n2)CC1 | 2.76
101 | COc1ccnc(N2CCN(C(=O)Cc3csc(C)n3)CC2)n1 | -15.6
102 | CCc1ncncc1C(=O)NC1CCc2nc(C)cn2C1 (configuration not stated) | -17.3
103 | CCN(Cc1ccc2c(c1)OCO2)C(=O)NCc1nc(C)cs1 | 7.47
104 | Cc1cccc(-c2nc(C)nn2CC(=O)N(C)C2CC2)c1 | -19.8
105 | C/C(=C\c1ccccc1)CN1CCCC(c2nnc3n2CCNCC3)C1 (configuration not stated) | 6.97
106 | CN(C)c1ncc(I)c(C2CCCN2C)n1 (configuration not stated) | 3.7
107 | O=C(c1cccnc1)N1C[C@H]2CN(Cc3cccc(F)c3)C(=O)[C@H]2C1 | -78.9
108 | Cc1noc(C)c1CNCC1COCc2c(-c3ccsc3)nnn2C1 (configuration not stated) | 5.74
109 | O=C1[C@H]2CN(CC3CCOCC3)C[C@H]2CN1Cc1cccc(F)c1 | -118
110 | COCCN1C2(CCN(CC3CC3)C2)c2ccccc2S1(=O)=O (configuration not stated) | -130
111 | O=C(N1CCCC1)N1C[C@@H](OCc2cccnc2)[C@H]2OCCC[C@H]21 | 4.85
112 | COCCN1C(=O)CCC12CCC(NC(=O)c1cc(C)on1)CC2 (configuration not stated) | 3.94
